Measurements collected from several papers.
Protocols differ between the studies behind these lines.
PPARA: Peroxisome proliferator-activated receptor alpha (PPARA, Homo sapiens, UniProt Q07869)
ADRA1B: Alpha-1B adrenergic receptor (ADRA1B, Homo sapiens, UniProt P35368)
CASP1: Caspase-1 (CASP1, Homo sapiens, UniProt P29466)

With `CC1(COc2ccc(CC3SC(=O)NC3=O)cc2)CCCCC1` (stereo not shown) the Ki was 141000 nM (PPARA; ligand displacement, TR-FRET).
For `CC(=O)N[C@@H](CCCNC(=N)N)C(=O)NCCOCCOCC(=O)N[C@H](CC(=O)O)C(=O)N1CCC[C@H]1B(O)O`, the Ki was 23.9 nM (Prolyl endopeptidase (PREP, Homo sapiens, UniProt P48147); enzyme activity, inhibitor, fluorescence).
The Ki of `COc1ccccc1N1CCN(CCCCN2CCc3ccccc3C2=O)CC1` is reported as 76.6 nM (ADRA1B; ligand displacement, radioligand).
`NCCCCC(c1ccccc1)(c1ccccc1)c1ccccc1` gave a Ki of 1670 nM (Kinesin-like protein KIF11 (KIF11, Homo sapiens, UniProt P52732); ATPase activity, inhibitor).
The Ki of `CCCC[C@H](NC(=O)[C@H](C)c1c(C)[nH]c2ccc(O)cc12)c1ncc(-c2cc3ccccc3nc2OC)[nH]1` is reported as 60 nM (Histone deacetylase 3 (HDAC3, Homo sapiens, UniProt O15379); enzyme activity, inhibitor).
With `CC(=O)N[C@@H](CC(C)C)C(=O)N[C@@H](CC(C)C)C(=O)N[C@@H](CCCN=C(N)N)C(=O)N[C@H](C(=O)N[C@@H](CCCCN)C(=O)N[C@@H](CCCN=C(N)N)C(N)=O)C(C)C` the Ki was 2700 nM (Proprotein convertase subtilisin/kexin type 7 (Homo sapiens, UniProt Q16549); enzyme activity, inhibitor).
For `CCCCN1CCC(COC(=O)c2ccc(N)c(OCF)c2)CC1`, the Ki was > 10000 nM (ADRA1B; cell-free assay, radioligand).
`O=c1c(O)c(-c2cc(O)c(O)c(O)c2)oc2cc(O)cc(O)c12` has a Ki of 14300 nM (CASP1; enzyme activity, inhibitor, fluorescence).
The Ki of `COc1ccc2c(c1)C(=O)N(CCN1CCN(c3ccccc3OC)CC1)C2` is reported as 38.7 nM (ADRA1B; ligand displacement, radioligand).
The Ki of `O=C(Nc1ccc(Oc2ncccn2)cc1C(=O)O)c1ccc(Cl)cc1Cl` is reported as 4420 nM (PPARA; ligand displacement, TR-FRET).
The Ki of `CSC[C@H]1CN(Cc2c[nH]c3c(N)ncnc23)C[C@@H]1O` is reported as 7.8 nM (5'-methylthioadenosine/S-adenosylhomocysteine nucleosidase (Staphylococcus aureus, UniProt Q5HFG2); enzyme activity, inhibitor).
The Ki of `O=c1cc(-c2ccc(O)c(O)c2)oc2cc(O)cc(O)c12` is reported as 119000 nM (CASP1; enzyme activity, inhibitor, fluorescence).
With `CS(=O)(=O)Nc1ccc[nH]c1=S` the Ki was > 200000 nM (Insulin-degrading enzyme (IDE, Homo sapiens, UniProt P14735); cell-free assay, inhibitor).
